Screening data as filed in PubChem BioAssay.
Most compounds without a hit are left out; they make up all but 1.7% or so of the library.
F508del corr: correctors of CFTR F508del function in bronchial epithelial cells | CFBE cells, YFP halide quenching; stimulated with forskolin plus potentiator P3; % fluorescence drop versus neutral controls | actives 0.36% (n = 350,000) | activity (quench increase), % at 7.58 µM;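 active = mean added fluorescence quench of at least 8% versus neutral control, with both replicates also reaching 8%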;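 also: cells transiently co-express mutant CFTR-F508del with the halide-sensitive YFP; corrector assay measuring rescue of mutant channel to the surface after 24 h compound exposure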
Cneo AK release: causes C. neoformans cell lysis | lysis activity, % at 15 µM | actives 0.2% (n = 360,000) | adenylate kinase release luminescence, 4 h; normalised: neutral wells 0, clomiphene wells 100;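 active = mean lysis activity across replicates of at least 80%, whatever share of replicates individually reach that level; inactive = mean lysis activity below 80%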
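Material: C. neoformans cells; Schedule: 4 h static compound exposure, 37 °C, read 1 h post-reagent; Measured by: adenylate kinase release luminescence; Read-out: signal increase indicating cell lysis; Controls: Clomiphene as positive lysis control.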
Ecoli rRNA inh: inhibits bacterial ribosomal RNA function over humanized ribosomes | E. coli WT GFP vs humanized-ribosome RFP mutants, fluorescence, 24 h; stronger effect = lower value; DMSO median 0, no signal -100 | GFP signal change (wild-type ribosome), % (no concentration beside the values) | actives 1.6% (n = 350,000) | AID 720706;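 active = significant combined selectivity score with lowered wild-type GFP, culture density cut under 30%, mutant RFP and density less affected; inactive = any of these conditions unmet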
CaV13 ICDI inh: Primary screen for inhibitors of IQ motif and Ca2+-dependent inactivation inhibitor domain binding in CACNA1D, Förster resonance energy transfer in living cells, …. inhibition, % at 12.3 µM. AID 743397. HEK cells, CFP/YFP FRET ICDI-IQ, plate reader, 10 min; percent FRET-ratio fall versus neutral wells. actives 0.098% (n = 340,000);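 active = mean replicate inhibition of at least 30% and at least 1% of replicates passing that level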;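 also: 0% = median of the neutral control wells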
Active calls of the source: *; · = not tested or not shown; + = active, no number.

SMILES | F508del corr | Cneo AK release | Ecoli rRNA inh | CaV13 ICDI inh
C[C@H]1CN([C@@H](C)CO)C(=O)c2cc(NC(=O)NC3CCCCC3)ccc2O[C@H]1CN(C)Cc1ccc(C(F)(F)F)cc1 | -0.7 | -2.2 | -4.8 | ·
CN(C)c1ccc(P(=O)(OCc2ccccc2)C(O)c2ccccc2)cc1 (stereo not drawn) | -0.6 | · | -20.1* | -4.5
CCCNC(=O)N1CC2(CN(C(=O)Cc3cccnc3)C2)c2c([nH]c3cc(OC)ccc23)[C@@H]1CO | 0.2 | · | 2.3 | ·
Cc1csc2c(N3CCCCC3)ncnc12 | 1.0 | · | -8.5 | -5.1
COc1ccc(CCN=C(N)NS(=O)(=O)c2ccc(F)cc2)cc1 | · | · | 1.3 | 72.5*
Cc1cccn2c(=O)c3cc(C#N)c(=NC(=O)c4cccs4)n(CC(C)C)c3nc12 | -3.6 | · | 25.3 | +
Cn1c(=O)c2c(nc(N/N=C/c3ccncc3)n2Cc2ccccc2)n(C)c1=O | -2.0 | -2.5 | -29.2* | -15.4
COc1cccc(Nc2nc(N)c([N+](=O)[O-])c(NCc3ccccc3)n2)c1 | -5.8 | -5.5 | -33.8* | -4.6
COc1ccc(/C=N/NC(=O)c2cc(C34CC5CC(CC(C5)C3)C4)[nH]n2)cc1OC | 4.1 | · | 4.2 | -9.5
COC(=O)c1sccc1NC(=S)N(C)C1CCCCC1 | -0.4 | · | -26.4* | -6.1
CCC(C)n1c(=N)c(C#N)cc2c(=O)n3cc(C)ccc3nc21 (stereo not drawn) | -0.8 | · | 14.0 | 57.1*
CC(C)NC(=O)Nc1cccc2c1O[C@@H](CN(C)C(=O)NC(C)C)[C@H](C)CN(C)C2=O | · | · | -4.3 | ·
O=C(Nc1nnc(S(=O)(=O)Cc2ccc(F)cc2)s1)c1ccccc1F | 1.1 | -1.5 | -40.0* | -2.8
CC(=O)Nc1ccc2nc(NC(=O)c3cccnc3)sc2c1 | 2.1 | · | 31.9 | -6.9
C[C@@H]1CN([C@H](C)CO)C(=O)c2cc(NC(=O)Nc3ccc(F)cc3)ccc2O[C@@H]1CN(C)Cc1ccc(C(=O)O)cc1 | 3.0 | -1.5 | 0.7 | ·
Cc1cccc(OCC(=O)NNC(=O)c2ccc3nc[nH]c3c2)c1 | 16.6* | 0.3 | 1.7 | -6.6
Cc1noc(C)c1NC(=O)N(C)C[C@H]1Oc2cc(C#CCC3CCCC3)ccc2S(=O)(=O)N([C@@H](C)CO)C[C@@H]1C | 10.1* | -0.4 | 2.2 | ·
Cc1cc(C(=O)N2CCC2(C)C(=O)NCCC#N)nn1C (stereo not drawn) | -0.6 | 0.4 | · | -2.7
CC(C)NC(=O)N(C)C[C@@H]1Oc2ccc(N(S(C)(=O)=O)S(C)(=O)=O)cc2C(=O)N(C)C[C@@H]1C | · | · | 1.3 | ·
COC(=O)C1=C(C)N(Cc2ccccc2)C(=S)N[C@H]1c1ccccc1 | 2.9 | 7.4 | -24.7 | -5.4
C[C@@H]1CN([C@H](C)CO)C(=O)c2ccccc2-c2ccccc2CO[C@H]1CN(C)S(=O)(=O)c1cccc(C#N)c1 | 1.9 | 95.3* | 0.6 | ·
COc1ccc(C(=O)Cn2cc([N+](=O)[O-])nc2C)cc1 | -5.8 | 1.8 | 5.1 | -2.9
CCOc1ncccc1C(=O)NCc1cccc(OC)c1 | · | 0.7 | · | -5.7
CCCCCCNc1c([N+](=O)[O-])c(=O)sc2ccccc12 | 1.5 | · | -24.4* | -2.5
O=c1[nH]c(=S)[nH]cc1Oc1ccc(Cl)cc1Cl | 3.8 | 2.2 | -24.6* | -5.7
SMILES | F508del corr | Cneo AK release | Ecoli rRNA inh | CaV13 ICDI inh
COc1ccc(C(=O)On2c(-c3ccc(Br)cc3)nc3ccccc3c2=O)cc1 | -0.9 | -1.2 | -40.4 | -18.6
COCC(=O)N[C@@H]1C=C[C@@H](CC(=O)NCc2ccc(Cl)cc2)O[C@H]1CO | 0.1 | 13.1 | 5.0 | ·
CC(C)NC(=O)N(C)C[C@@H]1Oc2c(NC(=O)C3CCCCC3)cccc2C(=O)N([C@H](C)CO)C[C@@H]1C | -0.9 | 2.0 | 1.6 | ·
CCC(C)NCCOCCOc1ccc(Cl)c(C)c1C (stereo not drawn) | · | · | · | -2.9
CCN(CC)CCN(C(=O)c1ccccc1OC)c1nc2ccc(F)cc2s1 | 1.6 | · | -22.3* | -4.1
O=C(Nc1cccc(Cl)c1)OC1CCCCc2cccnc21 (stereo not drawn) | 0.8 | · | -23.8* | -3.6
CCC(=O)N1C[C@@H](C)[C@H](OC)CN(C)C(=O)c2cc(NC(=O)c3ccc(OC)cc3)ccc2OC[C@H]1C | -2.3 | -2.0 | -1.4 | ·
Cc1ccc(S(=O)(=O)Nc2cccc3c2O[C@H](CN(C)S(=O)(=O)c2ccccc2)[C@H](C)CN([C@H](C)CO)C3=O)cc1 | -1.0 | -3.8 | 1.9 | ·
Cc1nc2ccccn2c1C(=O)CSc1cccc(Cl)c1 | -1.5 | · | -56.7 | -5.2
COc1ccc(Nc2nc(-c3sc(C)nc3C)cs2)cc1 | 9.1* | -1.8 | -22.4 | 5.1
COc1ccc(O)c(/C=N/NC(=O)c2cccc(N3CCCC3=O)c2)c1 | 3.0 | -0.3 | 11.6 | -3.2
Cc1ccc(C(=O)N/C(=C\c2ccc(-c3cccc([N+](=O)[O-])c3)o2)C(=O)NCCCN(C)C)cc1 | 0.0 | -4.4 | -29.2* | -5.4
COCCn1c(=N)c(S(=O)(=O)c2ccc(F)cc2)cc2c(=O)n3ccccc3nc21 | 3.3 | -0.7 | 5.6 | 103.6*
Cc1ccc(S(=O)(=O)N2C[C@@H](O)COC[C@H]3O[C@@H](CC(=O)NCc4ccc5c(c4)OCO5)CC[C@@H]32)cc1 | -3.5 | 0.0 | -9.6 | ·
O=C1C(=C(c2ccccc2)N2CCOCC2)Cc2ccccc21 | -2.3 | · | -21.7* | -5.7
COc1ccc(CC(=O)OCC(=O)c2ccc[nH]2)cc1 | -0.2 | -1.0 | 3.9 | -5.3
COC(=O)c1ccsc1NC(=O)c1ccccc1 | 8.6* | -0.7 | 3.3 | -6.1
CN1C(=O)c2cc(NS(C)(=O)=O)ccc2OC[C@@H]2O[C@@H](CC(=O)O)CC[C@H]21 | 2.3 | 83.1* | -0.5 | ·
CC1CCN(C(=O)COc2cccc3c2CCN(Cc2ccccc2)C3=O)CC1 | 1.2 | 7.6 | -27.6 | 91.4*
Nc1nc(N)c(C=Nc2ccc(Br)cc2)c(Nc2ccc(Br)cc2)n1 | 5.1 | 1.0 | -24.6* | -4.0
O=C(Cc1c[nH]c2ccccc12)Nc1nccs1 | · | -4.6 | · | -0.2
Cc1ccc([C@H]2C(C(=O)O)=CC[C@@H](c3ccc(C)cc3)N2S(=O)(=O)c2ccccc2C)cc1 | -1.0 | -1.4 | -39.0* | -3.8
Cc1ccc(C(=O)Nc2sc3c(c2C(=O)O)CCCC3)o1 | 2.0 | -1.4 | -25.4* | ·
O=C(NCCCN1CCCC1=O)c1cc(S(=O)(=O)N2CCOCC2)c(Cl)cc1Cl | 17.1* | -6.8 | 1.7 | -6.8
COc1cccc(S(=O)(=O)N(C)C[C@@H]2Oc3cc(C4=CCCC4)ccc3S(=O)(=O)N([C@@H](C)CO)C[C@H]2C)c1 | 9.3* | 2.0 | 1.6 | ·
COc1cc(C(=O)Oc2ccccc2N)cc(OC)c1OC | · | 91.7* | · | -5.8
Cc1ccc(-c2[nH]c3cc(C(=O)NCCCn4ccnc4)ccc3c(=O)c2O)cc1 | 4.1 | -1.3 | -20.6* | -4.7
